Experiment [1] addresses Adrenergic receptor alpha-2 (Rattus norvegicus) (UniProt P22086+P19328+P22909). The experiment can be described thus: Ratio for binding affinity towards alpha-2 adrenoceptor to PNMT. In kind it is protein assay. An outline of the steps: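 Ratio of α2-adrenoceptor Ki (rat cortex, [3H]clonidine binding) to PNMT Ki (bovine adrenal enzyme, radiochemical assay with phenylethanolamine substrate).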

The target in experiment [2] is T1, Phenylethanolamine N-methyltransferase (Bos taurus, UniProt P10938).
T1 sequence (P10938 whole entry): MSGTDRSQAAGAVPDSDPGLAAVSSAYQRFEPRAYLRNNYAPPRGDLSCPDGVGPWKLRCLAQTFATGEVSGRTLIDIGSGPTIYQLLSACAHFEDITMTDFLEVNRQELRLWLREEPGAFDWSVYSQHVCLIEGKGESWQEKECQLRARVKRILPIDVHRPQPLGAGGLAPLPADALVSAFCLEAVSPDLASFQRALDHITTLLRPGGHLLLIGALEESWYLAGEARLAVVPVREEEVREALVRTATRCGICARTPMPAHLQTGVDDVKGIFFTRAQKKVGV
As to the kind of experiment: Affinity for bovine Phenylethanolamine N-Methyltransferase.

Experiment [3] has as its target T2, Adrenergic receptor alpha-2 (Rattus norvegicus, UniProt P22086+P19328+P22909).
T2 sequence (P22086 whole entry): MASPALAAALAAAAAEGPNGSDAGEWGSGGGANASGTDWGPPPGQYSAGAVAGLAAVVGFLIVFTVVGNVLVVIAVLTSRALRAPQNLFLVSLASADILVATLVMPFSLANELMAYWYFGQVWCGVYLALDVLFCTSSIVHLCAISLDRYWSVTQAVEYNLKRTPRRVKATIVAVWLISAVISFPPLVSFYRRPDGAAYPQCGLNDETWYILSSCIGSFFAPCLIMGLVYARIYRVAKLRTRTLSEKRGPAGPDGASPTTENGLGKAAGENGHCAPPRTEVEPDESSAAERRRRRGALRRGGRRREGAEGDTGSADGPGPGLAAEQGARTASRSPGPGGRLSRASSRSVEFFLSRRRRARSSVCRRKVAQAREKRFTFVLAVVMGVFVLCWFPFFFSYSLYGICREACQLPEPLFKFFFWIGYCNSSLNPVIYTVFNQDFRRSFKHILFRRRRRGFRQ
T2 sequence (P19328 whole entry): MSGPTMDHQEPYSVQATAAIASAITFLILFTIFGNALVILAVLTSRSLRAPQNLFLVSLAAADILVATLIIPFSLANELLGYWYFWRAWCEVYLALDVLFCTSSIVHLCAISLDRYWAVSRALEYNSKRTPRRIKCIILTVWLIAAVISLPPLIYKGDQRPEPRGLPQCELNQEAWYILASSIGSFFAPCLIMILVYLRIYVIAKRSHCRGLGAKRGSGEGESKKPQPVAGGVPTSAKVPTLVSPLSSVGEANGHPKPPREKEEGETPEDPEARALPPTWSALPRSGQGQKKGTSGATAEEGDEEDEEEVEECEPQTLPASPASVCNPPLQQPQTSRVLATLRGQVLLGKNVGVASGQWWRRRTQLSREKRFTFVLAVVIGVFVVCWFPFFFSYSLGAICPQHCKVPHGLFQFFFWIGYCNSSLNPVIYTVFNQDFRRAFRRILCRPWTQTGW
T2 sequence (P22909 whole entry): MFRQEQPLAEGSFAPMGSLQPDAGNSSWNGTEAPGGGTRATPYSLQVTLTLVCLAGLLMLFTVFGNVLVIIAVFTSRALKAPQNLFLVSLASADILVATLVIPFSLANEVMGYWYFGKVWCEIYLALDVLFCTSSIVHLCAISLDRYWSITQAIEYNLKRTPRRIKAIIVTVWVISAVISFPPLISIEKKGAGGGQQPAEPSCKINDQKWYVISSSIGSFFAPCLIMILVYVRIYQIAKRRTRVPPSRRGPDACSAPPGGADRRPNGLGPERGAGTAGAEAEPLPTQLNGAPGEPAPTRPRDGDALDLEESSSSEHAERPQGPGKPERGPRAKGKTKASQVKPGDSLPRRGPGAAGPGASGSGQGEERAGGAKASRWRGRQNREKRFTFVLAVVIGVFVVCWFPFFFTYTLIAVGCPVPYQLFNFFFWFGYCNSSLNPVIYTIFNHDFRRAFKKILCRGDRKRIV
As to the kind of experiment: Compound was tested in vitro for its affinity towards rat Alpha-2 adrenergic receptor. In kind it is protein assay. An outline of the steps:
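Membranes from male Sprague-Dawley rat cortex, homogenized in ice-cold 50 mM Tris/HCl pH 7.7 and washed by three 50000g spins. Incubated with [3H]clonidine (final 2.0 nM) and varied inhibitor concentrations, 25 °C for 30 min, then vacuum-filtered on GF/B and counted. Nonspecific binding with 2 μM phentolamine. IC50 by log-probit, converted to Ki = IC50/(1+[clonidine]/KD).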

The target of experiment [4] is T1, Phenylethanolamine N-methyltransferase. The experiment can be described thus: Affinity for bovine Phenylethanolamine N-Methyltransferase (PNMT).

This is an account of results in ChEMBL document CHEMBL1132375, “Synthesis and biochemical evaluation of 3-fluoromethyl-1,2,3, 4-tetrahydroisoquinolines as selective inhibitors of phenylethanolamine N-methyltransferase versus the alpha(2)-adrenoceptor” (J Med Chem, 1999).

As for `CC1Cc2ccccc2CN1` (centres undefined), in experiment [1], the Ratio was determined as 0.36.
`O=[N+]([O-])c1ccc2c(c1)CNC(CF)C2` (centres undefined): the Ki in experiment [2] turned out to be 540 nM; in experiment [3] it was 76000 nM. Besides, the Ratio in experiment [1] was 140.
`FCC1Cc2ccc(I)cc2CN1` (centres undefined): the Ki was found to be 210 nM in experiment [2] and 7100 nM in experiment [3]. Further, the Ratio in experiment [1] came to 34.
Regarding `CS(=O)(=O)c1ccc2c(c1)CNC(CO)C2` (centres undefined), in experiment [1], the Ratio came out at 1000.
On to `O=S(=O)(NCc1ccccc1)c1ccc2c(c1)CNC(CF)C2` (centres undefined), for which the Ki in experiment [2] is 6500 nM; in experiment [3], 110000 nM. Also, the Ratio in experiment [1] stood at 17.
On to `FCC1Cc2ccc(Br)cc2CN1` (centres undefined), for which the Ratio in experiment [1] is 10. For the same compound, the Ki in experiment [4] amounted to 640 nM; in experiment [3] it was 6400 nM.
In the case of `Clc1ccc2c(c1Cl)CNCC2`, in experiment [1], the Ratio was determined as 0.095.
`[N-]=[N+]=Nc1ccc2c(c1)CNC(CF)C2` (centres undefined): the Ratio in experiment [1] was 28. For the same compound, the results for the Ki in experiment [4] and in experiment [3] were 1700 nM and 47000 nM, respectively.
On to `NS(=O)(=O)c1ccc2c(c1)CNC(CO)C2` (centres undefined), for which the Ratio in experiment [1] came out at 4100.
`CNS(=O)(=O)c1ccc2c(c1)CNC(CF)C2` (centres undefined): the Ki in experiment [2] was determined as 2400 nM; in experiment [3], 310000 nM. Moreover, the Ratio in experiment [1] was determined as 130.
Take `FC(F)(F)C1Cc2ccc(Br)cc2CN1` (centres undefined): the Ratio in experiment [1] was found to be 1900.
With `NS(=O)(=O)c1ccc2c(c1)CNC(CF)C2` (centres undefined), the Ki in experiment [2] was determined as 660 nM; in experiment [3], 680000 nM. Also, the Ratio in experiment [1] is 1000.
`FCC1Cc2ccc(C(F)(F)F)cc2CN1` (centres undefined): the Ratio in experiment [1] came to 130. The Ki was determined as 320 nM in experiment [4] and 41000 nM in experiment [3].
As for `CS(=O)(=O)c1ccc2c(c1)CNC(CF)C2` (centres undefined), the Ki is 1600 nM in experiment [2] and 230000 nM in experiment [3]. Besides, the Ratio in experiment [1] came out at 140.
`OCC1Cc2ccccc2CN1` (centres undefined): the Ratio in experiment [1] came to 6.
Take `FCC1Cc2ccc(N=C=S)cc2CN1` (centres undefined): the Ratio in experiment [1] was found to be 39. Further, the Ki in experiment [4] amounted to 570 nM; in experiment [3], 22000 nM.
For the compound `FCC1Cc2ccccc2CN1` (centres undefined), the Ratio in experiment [1] was 2.5. The Ki is 1500 nM in experiment [4] and 3800 nM in experiment [3].
As to `COCC1Cc2ccccc2CN1` (centres undefined), in experiment [1], the Ratio was determined as 0.3.
On to `O=S(=O)(Nc1ccc(Cl)cc1)c1ccc2c(c1)CNC(CF)C2` (centres undefined), for which the Ki in experiment [2] came to 740 nM; in experiment [3], 160000 nM. In addition, in experiment [1], the Ratio is 220.
Consider `COc1ccc2c3c([nH]c2c1)C=NCC3`, for which, in experiment [1], the Ratio came to 4.4.
Take `N#Cc1ccc2c(c1)CNC(CF)C2` (centres undefined): the results for the Ki in experiment [2] and in experiment [3] were 1100 nM and 460000 nM, respectively. Moreover, the Ratio in experiment [1] was determined as 420.
As for `CS(=O)(=O)c1ccc2c(c1)CNC(C(F)(F)F)C2` (centres undefined), the Ratio in experiment [1] came to 110.
Consider `CCC1Cc2ccccc2CN1` (centres undefined), for which the Ratio in experiment [1] amounted to 0.028.

For orientation: Ki means a measure of affinity in units of concentration, obtained from inhibition or displacement. High values mean weaker binding, low ones tighter binding.
